Measurements taken from ChEMBL document CHEMBL2203094, “Ramariolides A-D, antimycobacterial butenolides isolated from the mushroom Ramaria cystidiophora” (J Nat Prod, 2012).
Values after ≈ are worked out from the molar mass of the structure shown. Active and inactive are the calls of the source. The rule behind the calls is not given here.

Tests used:
[1] = test system: Mycolicibacterium smegmatis; experiment: Antimicrobial activity against Mycobacterium smegmatis str. MC2 155 by broth dilution method; type: functional
In short: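 M. smegmatis mc2155 grown and assayed at 37 °C in NE13 medium. Broth dilution with twofold serial dilutions, top concentration 128 μg/mL, run in triplicate. Resazurin read-out; MIC is the lowest concentration preventing the blue-to-pink change. For MBC, each well was subcultured into fresh medium before resazurin was added, then read the same way.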

[2] = test system: Mycobacterium tuberculosis; experiment: Antimicrobial activity against Mycobacterium tuberculosis CDC1551 by MTT assay; type: functional
In short: (§1)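 Strains were grown in Middlebrook 7H9 with 0.2% glycerol and 10% ADC; tyloxapol was omitted in assays. Inoculum of 10^5 cells/mL was exposed to 2-fold serial dilutions at 37 °C in 5% CO2 for 7 d. MTT (2.5 mg/mL) was then added for 24 h, followed by 10% Na lauryl sulfate, and OD570 read after 24 h. IC50 came from a four-parameter log2 dose-response fit, in triplicate.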

[3] = test system: Staphylococcus aureus; experiment: Antimicrobial activity against Staphylococcus aureus RN4220 at 50 ug after 16 to 18 hrs by disk diffusion method; type: functional; conditions: read-out: DIZ
In short: (§2)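 Disk diffusion: strains grown at 37 °C in NE13 medium. Agar plates swabbed from 10^6 cells/mL suspensions; 6 mm paper disks loaded with 50 μg compound; growth-inhibition zones measured after 16−18 h.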

[4] = test system: Escherichia coli; experiment: Antimicrobial activity against Escherichia coli O157:H7; type: functional, organism-based
[5] = test system: Mycobacterium tuberculosis; experiment: Antimicrobial activity against Mycobacterium tuberculosis str. Erdman by MTT assay; type: functional; in short: as §1
[6] = test system: Mycobacterium tuberculosis; experiment: Antimicrobial activity against Mycobacterium tuberculosis H37Rv by MTT assay; type: functional, organism-based; in short: as §1
[7] = test system: Pseudomonas aeruginosa; experiment: Antimicrobial activity against Pseudomonas aeruginosa PAO1; type: functional, organism-based
In short: (§3)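 Disk diffusion spectrum test: agar plates swabbed from 10^6 cells/mL suspensions of each strain; 6 mm paper disks carrying 50 μg compound; inhibition zone sizes read after 16−18 h.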

[8] = test system: Micrococcus luteus; experiment: Antimicrobial activity against Micrococcus luteus JVC1154 at 50 ug after 16 to 18 hrs by disk diffusion method; type: functional; conditions: read-out: DIZ; in short: as §2
[9] = test system: Acinetobacter baumannii; experiment: Antimicrobial activity against Acinetobacter baumannii ATCC 19606; type: functional, organism-based; conditions: ATCC 19606 = CIP 70.34 = JCM 6841; in short: as §3
[10] = test system: Salmonella typhimurium; experiment: Antimicrobial activity against Salmonella typhimurium ATCC 14028; type: functional, organism-based; conditions: Salmonella enterica subsp. enterica serovar Typhimurium; in short: as §3

Compound	MIC [1]	IC50 [2]	MIC [2]	zone of inhibition at 50 µg/disc [3]	Activity [4]	IC50 [5]	MIC [5]	IC50 [6]	MIC [6]	Activity [7]	zone of inhibition at 50 µg/disc [8]	Activity [9]	Activity [10]
NNC(=O)c1ccncc1 [ISONIAZID]	8 µg/mL (≈ 58.3 µM)	–	–	–	–	–	–	–	–	–	–	–	–
CCCCCCCCCC[C@H](O)[C@@H]1O[C@]12C=CC(=O)O2 [RAMARIOLIDE A]	8 µg/mL (≈ 28.3 µM)	53 µg/mL (≈ 188 µM)	64 µg/mL (≈ 227 µM)	15 mm	inactive	53 µg/mL (≈ 188 µM)	64 µg/mL (≈ 227 µM)	53 µg/mL (≈ 188 µM)	64 µg/mL (≈ 227 µM)	inactive	18 mm	inactive	inactive
CN[C@@H]1[C@H](O)[C@H](NC)[C@H]2O[C@@]3(O)C(=O)C[C@@H](C)O[C@H]3O[C@@H]2[C@H]1O [SPECTINOMYCIN]	32 µg/mL (≈ 96.3 µM)	–	–	–	–	–	–	–	–	–	–	–	–
